L929 necroptosis – L929 zVAD cell death inhibition. L929 zVAD necroptosis rescue, ATP luminescence, 24 h; with zVAD 60 µM. viability rescue, % at 10 µM. actives 0.38% (n = 220,000). AID 1377;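 active = activation, scaled between plate controls, above about 75%, limit read from the data; inactive = activation under that limit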;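 also: 0% = zVAD with DMSO and 100% = DMSO alone without zVAD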
Runt-CBFb FRET – inhibitors of human RUNX1 Runt domain binding to CBFb; Cerulean-Runt/Venus-CBFb FRET ratio 530/480, 1 h; inhibition, % at 20 µM; actives 0.46% (n = 220,000);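 active = inhibition over about 50% at 20 µM in the single-dose screen, limit read from the data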;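 also: 0% = DMSO wells and 100% = excess unlabeled CBFb competitor control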
Target sequence (Q01196 whole entry, looked up, the tested form may be a part): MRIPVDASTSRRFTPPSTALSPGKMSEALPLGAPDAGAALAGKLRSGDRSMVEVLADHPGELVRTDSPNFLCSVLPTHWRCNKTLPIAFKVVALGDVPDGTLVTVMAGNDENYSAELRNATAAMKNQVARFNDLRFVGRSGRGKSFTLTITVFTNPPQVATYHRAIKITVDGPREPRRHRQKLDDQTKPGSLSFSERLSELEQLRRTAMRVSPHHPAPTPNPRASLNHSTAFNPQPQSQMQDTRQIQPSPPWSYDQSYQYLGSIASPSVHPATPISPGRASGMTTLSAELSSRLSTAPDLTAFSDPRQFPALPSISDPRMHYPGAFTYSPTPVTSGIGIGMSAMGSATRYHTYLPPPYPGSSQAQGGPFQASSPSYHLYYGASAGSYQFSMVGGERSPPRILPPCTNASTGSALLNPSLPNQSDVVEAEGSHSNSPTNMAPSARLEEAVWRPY
Target sequence (Q13951 whole entry, looked up, the tested form may be a part): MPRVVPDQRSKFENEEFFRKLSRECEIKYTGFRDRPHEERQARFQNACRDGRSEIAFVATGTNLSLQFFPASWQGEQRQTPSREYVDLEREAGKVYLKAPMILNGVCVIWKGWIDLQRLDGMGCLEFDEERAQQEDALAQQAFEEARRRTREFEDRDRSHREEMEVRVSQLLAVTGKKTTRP
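Assay system: Cerulean-Runt domain fusion protein, energy donor; Signal: fluorescence energy transfer, 422 nm excitation, 530/480 nm emission; Timing: 1 h compound exposure, room temperature; Control set: unlabeled CBFb; Medium: Tris buffer pH 7.5 with salts and BSA; Compound: single test concentration of 20 µM, 1% DMSO final; Probe or stimulus: Venus-CBFb 100 nM.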
TNF necrop inh – blocks TNF-alpha induced death of Jurkat FADD-/- cells; actives 0.068% (n = 220,000); activation (protection from cell death), % at 10 µM; Jurkat FADD-/- TNF necroptosis rescue, ATP luminescence, 24 h; 0 = TNF only, 100 = no-TNF cells; AID 463075;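 active = activation, meaning protection from cell death, of at least 50% relative to plate controls; inactive = activation below 50%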;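 also: necroptosis triggered by 40 ng/mL TNF-alpha added together with compound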
RanGTP-Impb inh – disruptors of Ran-importin-beta complex formation – biochemical, FRET, CFP-Ran, YFP-importin-beta, homogeneous, primary screen; cell-free CFP-Ran/YFP-importin-beta FRET ratio; inhibition, % (test concentration not listed); actives 1.1% (n = 300,000);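 active = more than half of the replicate wells show a fall in the fluorescence ratio signal beyond about 16%, limit read from the data, passing the limit was not always enough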;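 also: 0% = DMSO wells and 100% = Ran loaded with GDP instead of GTP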
Runt-SMMHC FRET – inhibitors of human RUNX1 Runt domain binding to CBFb-SMMHC | Q01196+Q13951 | Cerulean-Runt/Venus-CBFb-SMMHC FRET ratio 530/480, 1 h | inhibition, % at 20 µM | actives 0.74% (n = 220,000) | AID 1434;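 active = mean inhibition across duplicate retests at 20 µM reaching about 50%, limit read from the data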;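 also: 0% = DMSO wells and 100% = wells with excess untagged CBFb-SMMHC; inhibitors lower the FRET ratio by blocking Runt binding to CBFb-SMMHC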
Hck-Nef inh – inhibitors of human Hck kinase activated by Nef | AID 463187 | actives 0.68% (n = 220,000) | inhibition, % at 20 µM | P08631 | Recombinant Hck-YEEI plus Nef, Z-Lyte FRET kinase assay;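 active = Hck-Nef kinase inhibition above about 50%, limit read from the data; inactive = inhibition below that limit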;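 also: 0% = DMSO with Hck plus Nef and 100% = Hck alone without Nef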
Starred values were filed as active, the others as inactive; u = inconclusive; x = no result shown. Compounds with a hit are over-represented: about 2.1% of the library has one in this group of screens.

SMILES	L929 necroptosis	Runt-CBFb FRET	TNF necrop inh	RanGTP-Impb inh	Runt-SMMHC FRET	Hck-Nef inh
C#CCOc1c(Cl)cc(C2C3=C(CCCC3=O)N(CC(=O)O)C3=C2C(=O)CCC3)cc1OC	x	x	x	127*	x	x
COCC(=O)OC/C(O)=C(\C#N)c1nc2ccccc2[nH]1	37	3	-7	6	7	8
CN1CCc2c(sc(/N=C/c3cccs3)c2C(N)=O)C1	1	81*	-11	u	65*	7
CCCN1CC=C2C(C#N)=C(N)C(C#N)(C#N)C(c3cccc(OC)c3OC)C2C1 (stereo unspecified)	-1	94*	-2	104*	78*	23
CN(C)/C=C1/Sc2ccccc2C1=O	0	28	-1	19*	62	0
COc1cc(C=NCC2OCCc3ccccc32)cc(OC)c1 (stereo unspecified)	0	-1	1	-3	2	3
COc1cc(OC)c2c(=O)c(OC)c(-c3ccc(OC)c(OC)c3)oc2c1	3	26	-1	11	61*	14
COCCn1c(-c2cc(OC)c(OC)c(OC)c2)nc2nc3ccccc3nc21	x	1	x	x	2	x
Cc1cccc2c3c([nH]c12)C(=O)CC(C)(C)S3	9	9	0	8	22	15
Cc1c(C2C(C#N)=C(N)N(c3cccc([N+](=O)[O-])c3)C3=C2C(=O)CCC3)cnn1C (stereo unspecified)	0	2	1	0	2	-1
CN(C)c1ccc(NS(=O)(=O)c2ccc(Cl)cc2)cc1	1	14	3	-1	2	1
O=S(=O)(Nc1ccc(-c2nc3cccnc3s2)cc1)c1cc(F)ccc1F	1	44	-1	10	85*	115*
C=CCOC(=O)C(C#N)c1nc2ccccc2nc1N1CCC(C(=O)OCC)CC1 (stereo unspecified)	5	-8	-2	6	-13	-2
O=S(=O)(c1cccc(Cl)c1Cl)N1CCN(C(=S)NCCCN2CCOCC2)CC1	0	-1	3	25*	2	21
CCOC(=O)C1=C(N)Oc2ccc3ccccc3c2C1c1ccc(O)cc1 (stereo unspecified)	x	x	x	5	x	x
COc1ccccc1CNC(=O)C(=O)NCCC1CCCCN1S(=O)(=O)c1ccc(C)cc1 (stereo unspecified)	x	x	x	0	x	x
N#C/C(=C(/O)CCCl)c1ccccn1	5	49	1	21*	92*	14
CC(=O)N1CCOc2ccc(S(=O)(=O)N(C)c3cccc(C)c3)cc21	x	x	x	8	x	x
COC1CCCN(Cc2c(C(=O)N3CCN(C4CCCCC4)CC3)nc3ccccn23)C1 (stereo unspecified)	x	x	x	104*	x	x
COCCn1c(-c2cccs2)nc2nc3ccccc3nc21	0	41	3	7	87*	31
c1ccc(-c2onc(-c3ccco3)c2-c2ccc3[nH]ccc3c2)cc1	x	x	x	0	x	x
CCCC1=C(C(=O)OCC)C(c2ccc(OC)c(CSc3ccccn3)c2)C(C#N)=C(N)O1 (stereo unspecified)	1	-2	1	-3	0	0
CCCc1cc(NCC2CCCO2)n2c(nc3ccccc32)c1C#N (stereo unspecified)	0	20	-3	52*	55*	121*
CCCCN(C)CC(O)Cn1cc(/C=C/C(=O)c2ccc(OCC)cc2)c2ccccc21 (stereo unspecified)	x	x	x	25*	x	x
COCCCn1c(C(=O)N2CC(C)OC(C)C2)cc2c(=O)n3ccccc3nc21 (stereo unspecified)	x	x	x	4	x	x
SMILES	L929 necroptosis	Runt-CBFb FRET	TNF necrop inh	RanGTP-Impb inh	Runt-SMMHC FRET	Hck-Nef inh
COCCCNC(=O)c1c(N)n(-c2cccc(S(N)(=O)=O)c2)c2nc3ccccc3nc12	-1	92*	-3	104*	62*	64*
COC(=O)C1=CN(Cc2ccc(OC)c(OC)c2)C=C(C(=O)OC)C1c1ccc(F)cc1	x	x	x	18*	x	x
Cc1ccc(S(=O)(=O)Nc2nc3ccccc3nc2Nc2cccc(S(=O)(=O)N3CCCC3)c2)cc1	2	36	-3	30*	90*	-3
CC(C)OCCCn1c(-c2ccco2)nc2nc3ccccc3nc21	0	34	-9	u	x	131*
Cc1cccc2c1c1ccc3c(c1n2C)C(=O)C=CC3=O	13	52*	-23	x	36	-6
O=C(Nc1ncc([N+](=O)[O-])s1)c1cccs1	x	x	x	2	x	x
CCCCn1c(-c2ccco2)nc2ccccc2c1=O	0	-1	0	2	-2	1
S=c1[nH]nc(COc2ccccc2)n1/N=C/c1ccco1	0	12	-1	-1	6	17
Cc1ccc(-c2nc(CS(=O)(=O)CC(=O)N3CCN(C)CC3)c(C)o2)cc1	x	x	x	158*	x	x
Cc1cc(C)c(Nc2ncnc(N)n2)c(C)c1	1	1	3	3	-1	6
Cc1ccc(S(=O)(=O)c2cc3c(=O)n4ccccc4nc3n(C3CCCCC3)c2=N)cc1	x	x	x	48*	x	x
CN(C)CCCNC(=S)NCCNc1nc2cc3c(cc2cc1C#N)OCO3	4	84*	-1	72*	113*	51*
N=c1c(C(=O)NCCN2CCOCC2)cc2c(=O)n3ccccc3nc2n1Cc1ccc(F)cc1	x	x	x	127*	x	x
CCc1cc2c(CN3CCN(CCO)CC3)cc(=O)oc2cc1O	1	70*	-1	113*	62*	32
COc1ccc2oc(=O)c(C(=O)Nc3ccccc3O)cc2c1	0	1	5	-3	-8	16
Cn1ncc(N=Cc2c(O)ccc3ccccc23)c1C(=O)Nc1cccc(Cl)c1	3	-29	-8	-3	-82	33
O=C(Nc1cccc(S(=O)(=O)N2CCCCC2)c1)C1CC(=O)N(Cc2ccco2)C1 (stereo unspecified)	1	1	1	40*	-3	15
COCCCNC(=O)c1cc2c(=O)n3cc(C)ccc3nc2nc1NCC1CCCO1 (stereo unspecified)	0	19	2	173*	60*	193*
Cn1c2ccccc2c(=O)c2ccc(-c3ccc4c(c3)OCO4)cc21	x	x	x	49*	x	x
CN1CCN(CCCC(=O)c2ccc(C3CCCC3)cc2)CC1	0	0	-1	-3	1	4
CCc1c(C)c2cc(Cl)c(O)c(CN(C)C)c2oc1=O	0	92*	-1	39*	92*	123*
CC1(C(=O)N2CC3(CC(c4cccc(NC(=O)CC(c5ccccc5)c5ccccc5)c4)=NO3)C[C@@H]2C(N)=O)CC1 (stereo partly specified)	-1	4	-5	0	0	17
CCCCC(=O)Nc1nc2ccc3nc(C)sc3c2s1	46	-5	7	-1	-8	0
Cc1cc(N)n2ncc(-c3ccc(Cl)cc3)c2n1	72	0	0	1	5	3

Screening results from PubChem BioAssay.
